Results taken from publication PMC2828288 (Journal of medicinal chemistry, 2010).
Where two headings read alike, the source gives them in different places.

Key:
[1] = system: total brain 2-AG levels; conditions: upon administration to mice; cited from earlier work
[2] = biological target: T1, NTE (Mus musculus, UniProt Q3TRM4); conditions: mice, 20 mg/kg intraperitoneally, or 100 mg/kg orally; cited from earlier work
T1 sequence (Q3TRM4 1-1355): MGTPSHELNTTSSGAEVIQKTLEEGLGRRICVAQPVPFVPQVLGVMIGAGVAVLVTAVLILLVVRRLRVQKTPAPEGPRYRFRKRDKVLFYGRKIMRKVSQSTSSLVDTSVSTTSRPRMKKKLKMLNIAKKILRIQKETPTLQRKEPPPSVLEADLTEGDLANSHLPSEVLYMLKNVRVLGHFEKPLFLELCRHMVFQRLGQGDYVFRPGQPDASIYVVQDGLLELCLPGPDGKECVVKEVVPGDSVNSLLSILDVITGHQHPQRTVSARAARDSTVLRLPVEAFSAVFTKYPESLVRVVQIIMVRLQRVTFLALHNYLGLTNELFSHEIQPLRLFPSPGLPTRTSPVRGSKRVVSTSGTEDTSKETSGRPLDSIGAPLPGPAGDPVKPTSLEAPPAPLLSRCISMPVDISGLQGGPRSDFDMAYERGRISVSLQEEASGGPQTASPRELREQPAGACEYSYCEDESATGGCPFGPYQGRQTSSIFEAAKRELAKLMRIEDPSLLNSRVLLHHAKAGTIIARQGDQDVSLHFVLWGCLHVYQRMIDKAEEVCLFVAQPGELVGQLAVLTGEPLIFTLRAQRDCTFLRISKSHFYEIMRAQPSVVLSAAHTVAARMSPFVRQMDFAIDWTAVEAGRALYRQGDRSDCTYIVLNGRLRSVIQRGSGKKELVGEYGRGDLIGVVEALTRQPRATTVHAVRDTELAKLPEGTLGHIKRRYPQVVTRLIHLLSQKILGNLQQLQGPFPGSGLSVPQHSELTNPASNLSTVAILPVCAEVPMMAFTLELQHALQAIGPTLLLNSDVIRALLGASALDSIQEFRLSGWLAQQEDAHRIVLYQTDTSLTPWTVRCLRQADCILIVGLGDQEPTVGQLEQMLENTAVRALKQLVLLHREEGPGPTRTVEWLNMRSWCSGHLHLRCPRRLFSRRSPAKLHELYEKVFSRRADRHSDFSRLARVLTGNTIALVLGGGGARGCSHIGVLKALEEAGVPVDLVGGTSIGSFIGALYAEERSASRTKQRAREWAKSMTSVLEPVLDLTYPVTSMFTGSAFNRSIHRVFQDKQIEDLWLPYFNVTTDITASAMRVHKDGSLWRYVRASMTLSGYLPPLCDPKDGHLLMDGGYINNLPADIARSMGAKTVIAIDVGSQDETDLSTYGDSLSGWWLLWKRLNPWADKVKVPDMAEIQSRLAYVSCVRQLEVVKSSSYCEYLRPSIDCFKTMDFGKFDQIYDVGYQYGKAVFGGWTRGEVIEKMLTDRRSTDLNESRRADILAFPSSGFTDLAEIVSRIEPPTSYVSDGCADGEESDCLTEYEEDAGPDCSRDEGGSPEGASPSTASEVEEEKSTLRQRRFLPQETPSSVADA

[3] = mice, 20 mg/kg i.p. daily for 6 days; cited from earlier work
[4] = biological target: T2, FAAH (Mus musculus, UniProt O08914); conditions: mice, 20 mg/kg intraperitoneally, or 100 mg/kg orally; cited from earlier work
T2 sequence (O08914 1-579): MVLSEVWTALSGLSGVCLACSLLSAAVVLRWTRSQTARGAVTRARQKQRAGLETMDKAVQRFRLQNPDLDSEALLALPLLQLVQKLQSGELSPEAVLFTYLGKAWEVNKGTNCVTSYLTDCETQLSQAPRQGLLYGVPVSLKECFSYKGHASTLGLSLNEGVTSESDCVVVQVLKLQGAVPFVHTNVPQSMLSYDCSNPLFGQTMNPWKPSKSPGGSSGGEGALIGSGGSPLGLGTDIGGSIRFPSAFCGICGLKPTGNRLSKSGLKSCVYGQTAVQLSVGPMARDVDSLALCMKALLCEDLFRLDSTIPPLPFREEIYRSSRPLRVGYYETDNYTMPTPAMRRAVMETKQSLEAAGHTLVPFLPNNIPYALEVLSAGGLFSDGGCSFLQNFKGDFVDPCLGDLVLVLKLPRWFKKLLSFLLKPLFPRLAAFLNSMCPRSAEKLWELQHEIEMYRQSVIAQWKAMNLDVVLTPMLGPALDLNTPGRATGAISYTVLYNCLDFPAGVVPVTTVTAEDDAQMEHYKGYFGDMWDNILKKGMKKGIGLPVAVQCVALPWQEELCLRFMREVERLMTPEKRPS

[5] = system: MAGL; conditions: mice, 20 mg/kg intraperitoneally, or 100 mg/kg orally; cited from earlier work
[6] = biological target: T2, FAAH; test: FAAH activity after in vivo administration to mice; conditions: administration to mice at doses that reduced MAGL activity; data not shown
[7] = system: serine hydrolases in the mouse brain membrane proteome; format: biochemical; conditions: competitive ABPP
How it was run: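 Mouse brain tissue Dounce-homogenized in PBS pH 7.5, spun at 1,400 × g for 5 min, then at 64,000 × g for 45 min; the membrane pellet was resuspended in PBS by sonication. Proteome at 1 mg/ml was preincubated with test compound at the indicated concentrations for 30 min at 37 °C. FP-rhodamine (1 μM final) was then added for 30 min at 25 °C, followed by SDS-PAGE and in-gel fluorescence scanning.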

[8] = system: MAGL; test: Competitive ABPP; format: biochemical, mouse; conditions: brain proteome
[9] = biological target: T1, NTE; test: NTE activity after in vivo administration to mice; conditions: 20 mg/kg, i.p., data not shown

For O=C(Oc1ccc([N+](=O)[O-])cc1)N1CCC(C(O)(c2ccc3c(c2)OCO3)c2ccc3c(c2)OCO3)CC1 [Compound 1, 4-nitrophenyl 4-(dibenzo[d][1,3]dioxol-5-yl(hydroxy)methyl)piperidine-1-carboxylate], the “elevation of total brain 2-AG levels” value [1] is listed as > 8 fold.
In the case of O=C(Oc1ccc([N+](=O)[O-])cc1)N1CCN(Cc2cccc(Oc3ccccc3)c2)CC1 [Compound 2], the “NTE inhibition in vivo” value [2] is listed as “no inhibition of NTE was observed”, the “death or overt signs of discomfort on chronic administration” value [3] is listed as “did not produce death or overt signs of discomfort” and the “FAAH blockade in vivo” value [4] is listed as “completely blocked”. The “MAGL blockade in vivo” value [5] was “completely blocked”.
For O=C(Oc1ccc([N+](=O)[O-])cc1)N1CCN(C(c2ccc(F)cc2)c2ccc(F)cc2)CC1 [Compound 5], the “FAAH activity in vivo” value [6] was “significantly blocked FAAH activity”.
With COc1ccc(C(O)(c2ccc(OC)cc2)C2CCN(C(=O)Oc3ccc([N+](=O)[O-])cc3)CC2)cc1 [Compound 6] the “FAAH activity in vivo” value [6] was “significantly blocked FAAH activity”.
With CN(CCC(c1ccccc1)c1ccccc1)C(=O)Oc1ccc([N+](=O)[O-])cc1 [Compound 9a, 4-nitrophenyl 3,3-diphenylpropyl(methyl)carbamate] the “activity against FAAH, MAGL and other serine hydrolases” value (“activity against FAAH” below) [7] was “inactive”.
With CN(C(=O)Oc1ccc([N+](=O)[O-])cc1)C(c1ccccc1)c1ccccc1 [Compound 9b, 4-nitrophenyl benzhydryl(methyl)carbamate] the “activity against FAAH” value [7] was “inactive”.
With COc1ccc(C(O)(c2ccc(OC)cc2)C2CCN(C(=O)Oc3ccc([N+](=O)[O-])cc3)C2)cc1 (stereo not drawn) [Compound 15, 4-nitrophenyl 3-(hydroxybis(4-methoxyphenyl)methyl)pyrrolidine-1-carboxylate] the “activity against FAAH” value [7] was “inactive”.
In the case of COc1ccccc1C(O)(c1ccccc1OC)C1CCN(C(=O)Oc2ccc([N+](=O)[O-])cc2)CC1 [Compound 33b, 4-nitrophenyl 4-(hydroxybis(2-methoxyphenyl)methyl)piperidine-1-carboxylate], the “selectivity for MAGL over FAAH” value [8] is reported as ~ 10 fold.
For COc1ccc(C(O)(c2ccc(OC)c(OC)c2)C2CCN(C(=O)Oc3ccc([N+](=O)[O-])cc3)CC2)cc1OC [Compound 33c, 4-nitrophenyl 4-(bis(3,4-dimethoxyphenyl)(hydroxy)methyl)piperidine-1-carboxylate], the Selectivity ([8]; MAGL over FAAH (ratio of IC50s)) was >38 and the “selectivity for MAGL over FAAH” value [8] was 40–400 fold.
With O=C(Oc1ccc([N+](=O)[O-])cc1)N1CCN(Cc2ccc(-c3ccccc3)s2)CC1 [Compound 36h, 4-nitrophenyl 4-((5-phenylthiophen-2-yl)methyl)piperazine-1-carboxylate] the “NTE inhibition in vivo” value [9] was “inhibited NTE”.
With O=C(Oc1ccc([N+](=O)[O-])cc1)N1CCN(Cc2cccc(Oc3cc(Cl)cc(Cl)c3)c2)CC1 [Compound 36q, 4-nitrophenyl 4-(3-(3,5-dichlorophenoxy)benzyl)piperazine-1-carboxylate] the “activity against FAAH” value [7] was “unable to inhibit any of the hydrolases”.
